The source made the active and inactive calls. The rule behind the calls is not given here.
Legend:
[1] = system: T-24; experiment: Induction of p16 gene expression in human T24 cells at 1 uM after 8 days by real time PCR; format: functional, cell-based
How it was run: (§1)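 T24 or HCT15 cells were treated continuously for 8 days at 1, 10 or 100 μM, with or without 100 μM thymidine. Drug and medium were renewed every 2–3 days. T24 cells were grown in McCoy's 5A with 10% FCS. Total RNA (5 μg) was reverse transcribed with random primers. p16 mRNA was measured by real-time RT-PCR and normalized to GAPDH.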

[2] = system: T-24; experiment: Induction of p16 gene expression in human T24 cells at 100 uM after 8 days by real time PCR; format: functional, cell-based; how it was run: as §1
[3] = system: CFPAC-1; experiment: Induction of p16 gene expression in human Cf-Pac-1 cells at 1 uM after 8 days by real time PCR; format: functional, cell-based
How it was run: (§2)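 Cf-Pac-1 cells in IMDM/10% FCS were seeded 3×10^5/dish and treated continuously for 8 days from 24 hr after seeding. Medium and drug were refreshed every 2–3 days, with 100 μM thymidine, lower thymidine, or 100 μM uridine added. Total RNA (5 μg) was reverse transcribed with MMLV RT and random primers. p16 mRNA was measured by real-time RT-PCR and normalized to GAPDH.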

[4] = system: CFPAC-1; experiment: Induction of p16 gene expression in human Cf-Pac-1 cells after 8 days by real time PCR in presence of 1 to 2 mM thymidine; format: functional, cell-based
[5] = system: T-24; experiment: Induction of p16 gene expression in human T24 cells at 10 uM after 8 days by real time PCR; format: functional, cell-based; how it was run: as §1
[6] = system: CFPAC-1; experiment: Induction of p16 gene expression in human Cf-Pac-1 cells at 100 uM after 8 days by real time PCR; format: functional, cell-based; how it was run: as §2
[7] = system: CFPAC-1; experiment: Induction of p16 gene expression in human Cf-Pac-1 cells at 10 uM after 8 days by real time PCR; format: functional, cell-based; how it was run: as §2
[8] = system: T-24; experiment: Induction of p16 gene expression in human T24 cells after 8 days by real time PCR in presence of […]; format: functional, cell-based; how it was run: as §1
[9] = system: CFPAC-1; experiment: Induction of hypomethylation at CPG-poor promoter region of MAGEA1 gene in human Cf-Pac-1 cells at 100 uM after 8 days by quantitative Ms-SNuPE in presence of 100 uM thymidine; format: functional, cell-based
How it was run: (§3)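 Cf-Pac-1 cells were treated with continuous redosing and received 100 μM thymidine. Genomic DNA (4 μg) was bisulfite-treated and then PCR-amplified: 94°C 3 min, then 40 cycles of 94°C/annealing/72°C, 45 s each. Annealing was 65°C for p16, 53°C for MAGEA1 and 58°C for D4Z4. Ms-SNuPE primer extension was 94°C 1 min, 50°C 30 s, 72°C 20 s.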

[10] = system: CFPAC-1; experiment: Induction of p16 gene expression in human Cf-Pac-1 cells at 100 uM by real time PCR in presence of […]; format: functional, cell-based; how it was run: as §2
[11] = system: CFPAC-1; experiment: Cytotoxicity against human Cf-Pac-1 cells assessed as increase in cell population doubling time at 10 uM after 8 days in presence of 100 uM thymidine; format: functional
How it was run: (§4)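 Cf-Pac-1 cells grown in IMDM with 10% heat-inactivated FCS at 37°C, 5% CO2. Seeded 3×10^5 cells/10cm dish and treated 24 hr later. Medium and drug were renewed every 2–3 days. Cells were counted by Coulter counter every 2–3 days, with two plates averaged. Population doublings = log(harvested/seeded)/log2. Result is % increase in doubling time over untreated cells.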

[12] = system: CFPAC-1; experiment: Induction of hypomethylation at CPG-rich region of p16 in human Cf-Pac-1 cells at 100 uM after 8 days by quantitative Ms-SNuPE in presence of 100 uM thymidine; format: functional, cell-based; how it was run: as §3
[13] = system: CFPAC-1; experiment: Induction of hypomethylation at repeat sequence D4Z4 in human Cf-Pac-1 cells at 100 uM after 8 days by quantitative Ms-SNuPE in presence of 100 uM thymidine; format: functional, cell-based; how it was run: as §3
[14] = system: CFPAC-1; experiment: Induction of p16 gene expression in human Cf-Pac-1 cells at 10 uM by real time PCR in presence of […]; format: functional, cell-based; how it was run: as §2
[15] = system: CFPAC-1; experiment: Cytotoxicity against human Cf-Pac-1 cells assessed as increase in cell population doubling time at 100 uM after 8 days in presence of 100 uM thymidine; format: functional; how it was run: as §4
[16] = system: HCT-15; experiment: Induction of p16 gene expression in human HCT15 cells at 100 uM after 8 days by real time PCR in presence of […] thymidine; format: functional, cell-based; how it was run: as §1
[17] = system: CFPAC-1; experiment: Induction of hypomethylation at repeat sequence D4Z4 in human Cf-Pac-1 cells at 10 uM after 8 days by quantitative Ms-SNuPE in presence of 100 uM thymidine; format: functional, cell-based; how it was run: as §3
[18] = system: CFPAC-1; experiment: Induction of hypomethylation at CPG-rich region of p16 in human Cf-Pac-1 cells at 10 uM after 8 days by quantitative Ms-SNuPE in presence of 100 uM thymidine; format: functional, cell-based; how it was run: as §3
[19] = system: CFPAC-1; experiment: Induction of hypomethylation at CPG-poor promoter region of MAGEA1 gene in human Cf-Pac-1 cells at 10 uM after 8 days by quantitative Ms-SNuPE in presence of 100 uM thymidine; format: functional, cell-based; how it was run: as §3
[20] = system: CFPAC-1; experiment: Cytotoxicity against human Cf-Pac-1 cells assessed as increase in cell population doubling time at 1 uM after 8 days in presence of 100 uM thymidine; format: functional; how it was run: as §4

Structure (SMILES)	Activity [1]	Activity [2]	Activity [3]	Activity [4]	Activity [5]	Activity [6]	Activity [7]	Activity [8]	Activity [9]	Activity [10]	Activity [11] [%]	Activity [12]	Activity [13]	Activity [14]	Activity [15]	Activity [16]	Activity [17]	Activity [18]	Activity [19]	Activity [20] [%]
C[C@H](NP(=O)(OC[C@H]1O[C@@H](n2cccnc2=O)C[C@@H]1O)Oc1ccccc1)C(=O)OCc1ccccc1 (stereo partly specified)	inactive	inactive	inactive	inactive	inactive	inactive	inactive													
CC(C)(NP(=O)(OC[C@H]1O[C@@H](n2cccnc2=O)C[C@@H]1OP(=O)(NC(C)(C)C(=O)OCc1ccccc1)Oc1ccccc1)Oc1ccccc1)C(=O)OCc1ccccc1 (stereo partly specified)	inactive	inactive	inactive	inactive	inactive	inactive	inactive	inactive												
CC(C)(NP(=O)(OC[C@H]1O[C@@H](n2cccnc2=O)C[C@@H]1O)Oc1cccc2ccccc12)C(=O)OCc1ccccc1 (stereo partly specified)	inactive	inactive	inactive	inactive	inactive	inactive	inactive	inactive	Active	Active	36	Active	Active	Active	23%					
O=c1ncccn1[C@@H]1O[C@H](CO)[C@@H](O)[C@H]1O [ZEBULARINE]															103%	Active				
CCOC(=O)[C@H](C)NP(=O)(OC[C@H]1O[C@@H](n2cccnc2=O)C[C@@H]1O)Oc1ccc(Cl)cc1 (stereo partly specified)	inactive	inactive	inactive	inactive	inactive	inactive	inactive	inactive												
CCOC(=O)[C@H](C)NP(=O)(OC[C@H]1O[C@@H](n2cccnc2=O)C[C@@H]1OP(=O)(N[C@@H](C)C(=O)OCC)Oc1ccc(Cl)cc1)Oc1ccc(Cl)cc1 (stereo partly specified)	inactive	inactive	inactive	inactive	inactive	inactive	inactive	inactive												
COC(=O)[C@H](C)NP(=O)(OC[C@H]1O[C@@H](n2cccnc2=O)C[C@@H]1O)Oc1ccccc1 (stereo partly specified)	inactive	inactive	inactive	inactive	inactive	inactive	inactive													
CC(C)(NP(=O)(OC[C@H]1O[C@@H](n2cccnc2=O)C[C@@H]1O)Oc1ccccc1)C(=O)OCc1ccccc1 (stereo partly specified)	inactive	inactive	inactive	inactive	inactive	inactive	inactive	inactive												
Cc1cn([C@H]2C[C@H](O)[C@@H](CO)O2)c(=O)[nH]c1=O [DOXRIBTIMINE]															0%					
COC(=O)[C@H](C)NP(=O)(OC[C@H]1O[C@@H](n2cccnc2=O)[C@@H](F)[C@@H]1O)Oc1ccccc1 (stereo partly specified)	inactive	inactive	inactive	inactive	inactive	inactive	inactive													
CCOC(=O)C(C)(C)NP(=O)(OC[C@H]1O[C@@H](n2cccnc2=O)C[C@@H]1OP(=O)(NC(C)(C)C(=O)OCC)Oc1cccc2ccccc12)Oc1cccc2ccccc12 (stereo partly specified)	inactive	inactive	inactive	inactive	inactive	inactive	inactive	inactive						Active	Active		Active	Active	Active	
C[C@H](NP(=O)(OC[C@H]1O[C@@H](n2cccnc2=O)[C@@H](F)[C@@H]1O)Oc1ccccc1)C(=O)OCc1ccccc1 (stereo partly specified)	inactive	inactive	inactive	inactive	inactive	inactive	inactive													
CCOC(=O)C(C)(C)NP(=O)(OC[C@H]1O[C@@H](n2cccnc2=O)C[C@@H]1O)Oc1cccc2ccccc12 (stereo partly specified)	inactive	inactive	inactive	inactive	inactive	inactive	inactive	inactive	Active	Active	81	Active	Active	Active						58

Source: ChEMBL document CHEMBL1140219, “Activation of p16 gene silenced by DNA methylation in cancer cells by phosphoramidate derivatives of 2'-deoxyzebularine” (2008)
